From ChEMBL document CHEMBL3734687, “Mechanism of action of antiepileptic ceramide from Red Sea soft coral Sarcophyton auritum” (2015)
Calls of active or inactive are those of the source. No cut-off for these calls is given here.

Tests used:
Mus musculus [1] = assay: Anxiolytic activity in mouse assessed as increase in time spent in the open arm at 1 mg/kg measured for 3 mins by elevated plus maze test relative to vehicle treated control; type: functional, organism-based
Summary of the method: (§1)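 Elevated plus maze in mice, 3 min screen. Read-out is percent of time spent in the open arms versus vehicle-treated mice. Diazepam reference at 1 mg/kg. Pretreatment with bicuculline (0.1 mg/kg, i.p.) or ondansetron (1 mg/kg, i.p.) preceded the test agent. n = 6/group. One-way ANOVA followed by Bonferroni, P<0.05.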

Mus musculus [2] = assay: Anxiolytic activity in mouse assessed as increase in time spent in the light area at 1 mg/kg, ip measured for 3 mins by dark-light transition test; type: functional, organism-based
Summary of the method: (§2)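 Dark-light transition box in mice, 3 min session. Cumulative time spent in the light area was recorded. Diazepam reference at 1 mg/kg i.p. Antagonist arms were pretreated with bicuculline (0.1 mg/kg, i.p.) or ondansetron (1 mg/kg, i.p.) before the test agent. n = 6. One-way ANOVA with Bonferroni comparisons, P<0.05.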

Mus musculus [3] = species on record: Mus musculus; assay: Anticonvulsant activity in mouse assessed as time to death post pentylenetetrazole challenge measured for 20 mins; type: functional
Summary of the method: (§3)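 Mice given an acute pentylenetetrazole challenge (70 mg/kg, i.p.). Time to death recorded over a 20 min observation. Some groups were pretreated with bicuculline (0.1 mg/kg, i.p.) or ondansetron (1 mg/kg, i.p.) before the test agent. n = 6 per group. One-way ANOVA with Bonferroni post-test, P<0.05.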

Mus musculus [4] = assay: Anxiolytic activity in mouse assessed as increase in time spent in the open arm pretreated with 1 mg/kg, ip 5-HT3 receptor blocker ondansetron followed by compound administration measured for 3 mins by elevated plus maze test; type: functional, organism-based; summary of the method: as §1
Mus musculus [5] = assay: Anxiolytic activity in mouse assessed as increase in time spent in the light area pretreated with 1 mg/kg, ip 5-HT3 receptor blocker ondansetron followed by compound administration measured for 3 mins by dark-light transition test; type: functional, organism-based; summary of the method: as §2
Mus musculus [6] = assay: Anticonvulsant activity in mouse model of PTZ-induced seizures assessed as prolongation of death time post pentylenetetrazole challenge pretreated with 0.1 mg/kg, ip GABA-A blocker bicuculline followed by compound administration measured for 20 mins; type: functional, organism-based; summary of the method: as §3
Mus musculus [7] = assay: Anticonvulsant activity in mouse model of PTZ-induced seizures assessed as prolongation of death time post pentylenetetrazole challenge pretreated with 1 mg/kg, ip 5-HT3 receptor blocker ondansetron followed by compound administration measured for 20 mins; type: functional, organism-based; summary of the method: as §3
Mus musculus [8] = species on record: Mus musculus; assay: Anxiolytic activity in mouse assessed as increase in time spent in the open arm measured for 3 mins by elevated plus maze test relative to vehicle treated control; type: functional, organism-based; summary of the method: as §1
Mus musculus [9] = assay: Anxiolytic activity in mouse assessed as increase in time spent in the open arm pretreated with 0.1 mg/kg, ip GABA-A blocker bicuculline followed by compound administration measured for 3 mins by elevated plus maze test; type: functional, organism-based; summary of the method: as §1
Mus musculus [10] = assay: Anxiolytic activity in mouse assessed as increase in time spent in the light area pretreated with 0.1 mg/kg, ip GABA-A blocker bicuculline followed by compound administration measured for 3 mins by dark-light transition test; type: functional, organism-based; summary of the method: as §2
Mus musculus [11] = species on record: Mus musculus; assay: Anxiolytic activity in mouse assessed as increase in time spent in the light area measured for 3 mins by dark-light transition test; type: functional, organism-based; summary of the method: as §2

SMILES	Activity (Mus musculus [1])	Activity (Mus musculus [2])	Time (Mus musculus [3])	Activity (Mus musculus [4])	Activity (Mus musculus [5])	Activity (Mus musculus [6])	Activity (Mus musculus [7])	Activity (Mus musculus [8])	Activity (Mus musculus [9])	Activity (Mus musculus [10])	Activity (Mus musculus [11])
CN1C(=O)CN=C(c2ccccc2)c2cc(Cl)ccc21 [DIAZEPAM]	Active	Active	536 s	–	–	–	–	–	–	–	–
CCCCCCCCCCCCCC/C=C/C=C/[C@@H](O)[C@H](CO)NC(=O)CCCCCCCCCCCC	–	–	911 s	Active	Active	inactive	Active	Active	inactive	inactive	Active
